In ChEMBL document CHEMBL4152256, “Structure-activity relationship of new antimalarial 1-aryl-3-susbtituted propanol derivatives: Synthesis, preliminary toxicity profiling, parasite life cycle stage studies, target exploration, and targeted delivery” (Eur J Med Chem, 2018):

How the values were obtained:
[1] = system: Plasmodium falciparum; experiment: Antiplasmodial activity against multidrug-resistant Plasmodium falciparum FCR-3 by [3H]-hypoxanthine incorporation assay; format: functional, organism-based, FCR-3/Gambia; settings: Plasmodium falciparum, FCR-3/Gambia
Method in brief: (§1)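 Blood-stage P. falciparum 3D7 and FCR-3 were tested by a modified [3H]-hypoxanthine incorporation assay. Chloroquine was the reference in all runs.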

[2] = system: Plasmodium falciparum; experiment: Antiplasmodial activity against chloroquine-sensitive Plasmodium falciparum 3D7 by [3H]-hypoxanthine incorporation assay; format: functional, organism-based; settings: Plasmodium falciparum, 3D7; method in brief: as §1
[3] = Cytotoxicity against human HepG2A16 cells by MTT assay; format: cell-based; settings: HepG2A16 cells
Method in brief: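 MTT viability assay on HepG2-A16 cells, giving CC50 values.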

[4] = Selectivity index, ratio of CC50 for human HepG2A16 cells by MTT assay to IC50 for multidrug-resistant Plasmodium falciparum FCR-3; format: toxicity; settings: HepG2A16 cells, read-out: Ratio CC50/IC50
Method in brief: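 HepG2-A16 human hepatoma cells were tested by MTT viability assay to give CC50. Blood-stage activity was measured against the multidrug-resistant P. falciparum FCR-3 strain by [3H]-hypoxanthine incorporation to give IC50. SI = CC50 HepG2 / FCR-3 IC50.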

[5] = Genotoxicity in Salmonella typhimurium TA1535 harboring pSK1002 assessed as survival at 0.125 mg/ml in absence of Sprague-Dawley rat liver S9 fraction after by SOS/umu assay relative to control; format: toxicity, organism-based; settings: salmonella enterica subsp. enterica serovar typhimurium, read-out: Survival
[6] = Genotoxicity in Salmonella typhimurium TA1535 harboring pSK1002 assessed as umu gene induction at 0.125 mg/ml in absence of Sprague-Dawley rat liver S9 fraction after by SOS/umu assay relative to control; format: toxicity, organism-based; settings: salmonella enterica subsp. enterica serovar typhimurium, read-out: FC
[7] = Genotoxicity in Salmonella typhimurium TA1535 harboring pSK1002 assessed as survival at 0.125 mg/ml in presence of Sprague-Dawley rat liver S9 fraction after by SOS/umu assay relative to control; format: toxicity, organism-based; settings: salmonella enterica subsp. enterica serovar typhimurium, read-out: Survival
[8] = Genotoxicity in Salmonella typhimurium TA1535 harboring pSK1002 assessed as umu gene induction at 0.125 mg/ml in presence of Sprague-Dawley rat liver S9 fraction after by SOS/umu assay relative to control; format: toxicity, organism-based; settings: salmonella enterica subsp. enterica serovar typhimurium, read-out: FC
[9] = Genotoxicity in Salmonella typhimurium TA1535 harboring pSK1002 assessed as survival at 0.063 mg/ml in absence of Sprague-Dawley rat liver S9 fraction after by SOS/umu assay relative to control; format: toxicity, organism-based; settings: salmonella enterica subsp. enterica serovar typhimurium, read-out: Survival
[10] = Genotoxicity in Salmonella typhimurium TA1535 harboring pSK1002 assessed as umu gene induction at 0.063 mg/ml in absence of Sprague-Dawley rat liver S9 fraction after by SOS/umu assay relative to control; format: toxicity, organism-based; settings: salmonella enterica subsp. enterica serovar typhimurium, read-out: FC
[11] = Genotoxicity in Salmonella typhimurium TA1535 harboring pSK1002 assessed as survival at 0.063 mg/ml in presence of Sprague-Dawley rat liver S9 fraction after by SOS/umu assay relative to control; format: toxicity, organism-based; settings: salmonella enterica subsp. enterica serovar typhimurium, read-out: Survival
[12] = Genotoxicity in Salmonella typhimurium TA1535 harboring pSK1002 assessed as umu gene induction at 0.063 mg/ml in presence of Sprague-Dawley rat liver S9 fraction after by SOS/umu assay relative to control; format: toxicity, organism-based; settings: salmonella enterica subsp. enterica serovar typhimurium, read-out: FC
[13] = Genotoxicity in Salmonella typhimurium TA1535 harboring pSK1002 assessed as survival at 0.031 mg/ml in absence of Sprague-Dawley rat liver S9 fraction after by SOS/umu assay relative to control; format: toxicity, organism-based; settings: salmonella enterica subsp. enterica serovar typhimurium, read-out: Survival
[14] = Genotoxicity in Salmonella typhimurium TA1535 harboring pSK1002 assessed as umu gene induction at 0.031 mg/ml in absence of Sprague-Dawley rat liver S9 fraction after by SOS/umu assay relative to control; format: toxicity, organism-based; settings: salmonella enterica subsp. enterica serovar typhimurium, read-out: FC
[15] = Genotoxicity in Salmonella typhimurium TA1535 harboring pSK1002 assessed as survival at 0.031 mg/ml in presence of Sprague-Dawley rat liver S9 fraction after by SOS/umu assay relative to control; format: toxicity, organism-based; settings: salmonella enterica subsp. enterica serovar typhimurium, read-out: Survival
[16] = Genotoxicity in Salmonella typhimurium TA1535 harboring pSK1002 assessed as umu gene induction at 0.031 mg/ml in presence of Sprague-Dawley rat liver S9 fraction after by SOS/umu assay relative to control; format: toxicity, organism-based; settings: salmonella enterica subsp. enterica serovar typhimurium, read-out: FC
[17] = Genotoxicity in Salmonella typhimurium TA1535 harboring pSK1002 assessed as survival at 0.016 mg/ml in absence of Sprague-Dawley rat liver S9 fraction after by SOS/umu assay relative to control; format: toxicity, organism-based; settings: salmonella enterica subsp. enterica serovar typhimurium, read-out: Survival
[18] = Genotoxicity in Salmonella typhimurium TA1535 harboring pSK1002 assessed as umu gene induction at 0.016 mg/ml in absence of Sprague-Dawley rat liver S9 fraction after by SOS/umu assay relative to control; format: toxicity, organism-based; settings: salmonella enterica subsp. enterica serovar typhimurium, read-out: FC
[19] = Genotoxicity in Salmonella typhimurium TA1535 harboring pSK1002 assessed as survival at 0.016 mg/ml in presence of Sprague-Dawley rat liver S9 fraction after by SOS/umu assay relative to control; format: toxicity, organism-based; settings: salmonella enterica subsp. enterica serovar typhimurium, read-out: Survival
[20] = Genotoxicity in Salmonella typhimurium TA1535 harboring pSK1002 assessed as umu gene induction at 0.016 mg/ml in presence of Sprague-Dawley rat liver S9 fraction after by SOS/umu assay relative to control; format: toxicity, organism-based; settings: salmonella enterica subsp. enterica serovar typhimurium, read-out: FC
[21] = Genotoxicity in Salmonella typhimurium TA1535 harboring pSK1002 assessed as survival at 0.008 mg/ml in absence of Sprague-Dawley rat liver S9 fraction after by SOS/umu assay relative to control; format: toxicity, organism-based; settings: salmonella enterica subsp. enterica serovar typhimurium, read-out: Survival
[22] = Genotoxicity in Salmonella typhimurium TA1535 harboring pSK1002 assessed as umu gene induction at 0.008 mg/ml in absence of Sprague-Dawley rat liver S9 fraction after by SOS/umu assay relative to control; format: toxicity, organism-based; settings: salmonella enterica subsp. enterica serovar typhimurium, read-out: FC
[23] = Genotoxicity in Salmonella typhimurium TA1535 harboring pSK1002 assessed as survival at 0.008 mg/ml in presence of Sprague-Dawley rat liver S9 fraction after by SOS/umu assay relative to control; format: toxicity, organism-based; settings: salmonella enterica subsp. enterica serovar typhimurium, read-out: Survival
[24] = Genotoxicity in Salmonella typhimurium TA1535 harboring pSK1002 assessed as umu gene induction at 0.008 mg/ml in presence of Sprague-Dawley rat liver S9 fraction after by SOS/umu assay relative to control; format: toxicity, organism-based; settings: salmonella enterica subsp. enterica serovar typhimurium, read-out: FC
[25] = Genotoxicity in Salmonella typhimurium TA1535 harboring pSK1002 assessed as survival at 0.004 mg/ml in absence of Sprague-Dawley rat liver S9 fraction after by SOS/umu assay relative to control; format: toxicity, organism-based; settings: salmonella enterica subsp. enterica serovar typhimurium, read-out: Survival
[26] = Genotoxicity in Salmonella typhimurium TA1535 harboring pSK1002 assessed as umu gene induction at 0.004 mg/ml in absence of Sprague-Dawley rat liver S9 fraction after by SOS/umu assay relative to control; format: toxicity, organism-based; settings: salmonella enterica subsp. enterica serovar typhimurium, read-out: FC
[27] = Genotoxicity in Salmonella typhimurium TA1535 harboring pSK1002 assessed as survival at 0.004 mg/ml in presence of Sprague-Dawley rat liver S9 fraction after by SOS/umu assay relative to control; format: toxicity, organism-based; settings: salmonella enterica subsp. enterica serovar typhimurium, read-out: Survival
[28] = Genotoxicity in Salmonella typhimurium TA1535 harboring pSK1002 assessed as umu gene induction at 0.004 mg/ml in presence of Sprague-Dawley rat liver S9 fraction after by SOS/umu assay relative to control; format: toxicity, organism-based; settings: salmonella enterica subsp. enterica serovar typhimurium, read-out: FC
[29] = Genotoxicity in Salmonella typhimurium TA1535 harboring pSK1002 assessed as survival at 0.002 mg/ml in absence of Sprague-Dawley rat liver S9 fraction after by SOS/umu assay relative to control; format: toxicity, organism-based; settings: salmonella enterica subsp. enterica serovar typhimurium, read-out: Survival
[30] = Genotoxicity in Salmonella typhimurium TA1535 harboring pSK1002 assessed as umu gene induction at 0.002 mg/ml in absence of Sprague-Dawley rat liver S9 fraction after by SOS/umu assay relative to control; format: toxicity, organism-based; settings: salmonella enterica subsp. enterica serovar typhimurium, read-out: FC
[31] = Genotoxicity in Salmonella typhimurium TA1535 harboring pSK1002 assessed as survival at 0.002 mg/ml in presence of Sprague-Dawley rat liver S9 fraction after by SOS/umu assay relative to control; format: toxicity, organism-based; settings: salmonella enterica subsp. enterica serovar typhimurium, read-out: Survival
[32] = Genotoxicity in Salmonella typhimurium TA1535 harboring pSK1002 assessed as umu gene induction at 0.002 mg/ml in presence of Sprague-Dawley rat liver S9 fraction after by SOS/umu assay relative to control; format: toxicity, organism-based; settings: salmonella enterica subsp. enterica serovar typhimurium, read-out: FC
[33] = Genotoxicity in Salmonella typhimurium TA1535 harboring pSK1002 assessed as survival at 0.001 mg/ml in absence of Sprague-Dawley rat liver S9 fraction after by SOS/umu assay relative to control; format: toxicity, organism-based; settings: salmonella enterica subsp. enterica serovar typhimurium, read-out: Survival
[34] = Genotoxicity in Salmonella typhimurium TA1535 harboring pSK1002 assessed as umu gene induction at 0.001 mg/ml in absence of Sprague-Dawley rat liver S9 fraction after by SOS/umu assay relative to control; format: toxicity, organism-based; settings: salmonella enterica subsp. enterica serovar typhimurium, read-out: FC
[35] = Genotoxicity in Salmonella typhimurium TA1535 harboring pSK1002 assessed as survival at 0.001 mg/ml in presence of Sprague-Dawley rat liver S9 fraction after by SOS/umu assay relative to control; format: toxicity, organism-based; settings: salmonella enterica subsp. enterica serovar typhimurium, read-out: Survival
[36] = Genotoxicity in Salmonella typhimurium TA1535 harboring pSK1002 assessed as umu gene induction at 0.001 mg/ml in presence of Sprague-Dawley rat liver S9 fraction after by SOS/umu assay relative to control; format: toxicity, organism-based; settings: salmonella enterica subsp. enterica serovar typhimurium, read-out: FC

O=[N+]([O-])c1ccccc1N1CCN(CCC(O)c2ccc(F)c3ccccc23)CC1 (stereo unspecified)
IC50 [1]: 2.62 µM | IC50 [2]: 0.92 µM | CC50 [3]: 19.9 µM | selectivity ratio [4]: 8 | viability at 0.125 mg/ml [5]: 174% | fold induction at 0.125 mg/ml [6]: 0.5 | viability at 0.125 mg/ml [7]: 76.2% | fold induction at 0.125 mg/ml [8]: 1.3 | viability at 0.063 mg/ml [9]: 118% | fold induction at 0.063 mg/ml [10]: 0.8 | viability at 0.063 mg/ml [11]: 63.8% | fold induction at 0.063 mg/ml [12]: 1.4 | viability at 0.031 mg/ml [13]: 66.8% | fold induction at 0.031 mg/ml [14]: 1.5 | viability at 0.031 mg/ml [15]: 63.2% | fold induction at 0.031 mg/ml [16]: 1.9 | viability at 0.016 mg/ml [17]: 50.6% | fold induction at 0.016 mg/ml [18]: 2 | viability at 0.016 mg/ml [19]: 64.5% | fold induction at 0.016 mg/ml [20]: 1.9 | viability at 0.008 mg/ml [21]: 87.9% | fold induction at 0.008 mg/ml [22]: 1.7 | viability at 0.008 mg/ml [23]: 89.5% | fold induction at 0.008 mg/ml [24]: 1 | viability at 0.004 mg/ml [25]: 106% | fold induction at 0.004 mg/ml [26]: 0.9 | viability at 0.004 mg/ml [27]: 92.2% | fold induction at 0.004 mg/ml [28]: 1.2 | viability at 0.002 mg/ml [29]: 111% | fold induction at 0.002 mg/ml [30]: 0.9 | viability at 0.002 mg/ml [31]: 84.3% | fold induction at 0.002 mg/ml [32]: 0.7 | viability at 0.001 mg/ml [33]: 100% | fold induction at 0.001 mg/ml [34]: 1.1 | viability at 0.001 mg/ml [35]: 77.8% | fold induction at 0.001 mg/ml [36]: 1.4
